# Experimental data reported in ChEMBL document CHEMBL4689842, “EUbOPEN Chemogenomics Library wave 1” (2021).
# Test system: HEK-293T
# Test: Multiplex assay against HEK293T;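 for Population Tubulin-Different-Phenotype (%): share of the cells with healthy nuclei that show this phenotype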
# Assay type: toxicity, cell-based
# Conditions: human
# Method in brief: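 Compound was added to live cells that had been stained at seeding with Hoechst33342, BioTracker Green Microtubule Cytoskeleton Dye, MitoTracker Red and Annexin V Alexa Fluor 680, and imaging followed on a CQ1 microscope at 37°C and 5% CO2. CellPathfinder machine-learning gating divided cells into Hoechst high-intensity objects or normal cells, normal cells into healthy, pyknosed or fragmented nuclei, and pyknosed cells into mitotic or apoptotic. Tubulin, mitochondrial-mass and membrane-permeability phenotypes are per cents of healthy-nucleus cells.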
# [1] = 12 h, 1 µM, compound concentration 1 uM, replicate 1
# [2] = 12 h, 1 µM, compound concentration 1 uM, replicate 2
# [3] = 12 h, 10 µM, compound concentration 10 uM, replicate 1
# [4] = 12 h, 10 µM, compound concentration 10 uM, replicate 2
# [5] = 24 h, 1 µM, compound concentration 1 uM, replicate 1
# [6] = 24 h, 1 µM, compound concentration 1 uM, replicate 2
# [7] = 24 h, 10 µM, compound concentration 10 uM, replicate 1
# [8] = 24 h, 10 µM, compound concentration 10 uM, replicate 2
# [9] = 48 h, 1 µM, compound concentration 1 uM, replicate 1
# [10] = 48 h, 1 µM, compound concentration 1 uM, replicate 2
# [11] = 48 h, 10 µM, compound concentration 10 uM, replicate 1
# [12] = 48 h, 10 µM, compound concentration 10 uM, replicate 2
compound,measurement,setting,value
CCCS(=O)(=O)c1nc(NC2CC2)cc(-c2ccc3c(ccn3C3CC(C)(C)NC(C)(C)C3)c2)n1,Population Apoptotic (%),[1],58%
same,Population Fragmented Nuclei (%),[1],8%
same,Population Healthy Nuclei (%),[1],37%
same,Population Hoechst High Intensity Objects (%),[1],13%
same,Population Membrane Permeable-Phenotype (%),[1],4%
same,Population Mitochondria Different-Phenotype (%),[1],86%
same,Population Mitotic Cells (%),[1],41%
same,Population Normal (%),[1],86%
same,Population Pyknosed Nuclei (%),[1],53%
same,Population Tubulin-Different-Phenotype (%),[1],80%
same,Total Cell Count,[1],351
same,Population Apoptotic (%),[2],18%
same,Population Fragmented Nuclei (%),[2],11%
same,Population Healthy Nuclei (%),[2],24%
same,Population Hoechst High Intensity Objects (%),[2],7%
same,Population Membrane Permeable-Phenotype (%),[2],12%
same,Population Mitochondria Different-Phenotype (%),[2],51%
same,Population Mitotic Cells (%),[2],81%
same,Population Normal (%),[2],92%
same,Population Pyknosed Nuclei (%),[2],64%
same,Population Tubulin-Different-Phenotype (%),[2],45%
same,Total Cell Count,[2],137
same,Population Apoptotic (%),[3],65%
same,Population Fragmented Nuclei (%),[3],63%
same,Population Healthy Nuclei (%),[3],3%
same,Population Hoechst High Intensity Objects (%),[3],9%
same,Population Membrane Permeable-Phenotype (%),[3],16%
same,Population Mitochondria Different-Phenotype (%),[3],16%
same,Population Mitotic Cells (%),[3],34%
same,Population Normal (%),[3],90%
same,Population Pyknosed Nuclei (%),[3],33%
same,Population Tubulin-Different-Phenotype (%),[3],16%
same,Total Cell Count,[3],650
same,Population Apoptotic (%),[4],74%
same,Population Fragmented Nuclei (%),[4],24%
same,Population Healthy Nuclei (%),[4],1%
same,Population Hoechst High Intensity Objects (%),[4],10%
same,Population Membrane Permeable-Phenotype (%),[4],0%
same,Population Mitochondria Different-Phenotype (%),[4],100%
same,Population Mitotic Cells (%),[4],25%
same,Population Normal (%),[4],89%
same,Population Pyknosed Nuclei (%),[4],74%
same,Population Tubulin-Different-Phenotype (%),[4],100%
same,Total Cell Count,[4],274
same,Population Apoptotic (%),[5],60%
same,Population Fragmented Nuclei (%),[5],10%
same,Population Healthy Nuclei (%),[5],37%
same,Population Hoechst High Intensity Objects (%),[5],14%
same,Population Membrane Permeable-Phenotype (%),[5],2%
same,Population Mitochondria Different-Phenotype (%),[5],79%
same,Population Mitotic Cells (%),[5],39%
same,Population Normal (%),[5],85%
same,Population Pyknosed Nuclei (%),[5],52%
same,Population Tubulin-Different-Phenotype (%),[5],80%
same,Total Cell Count,[5],345
same,Population Apoptotic (%),[6],31%
same,Population Fragmented Nuclei (%),[6],11%
same,Population Healthy Nuclei (%),[6],34%
same,Population Hoechst High Intensity Objects (%),[6],7%
same,Population Membrane Permeable-Phenotype (%),[6],11%
same,Population Mitochondria Different-Phenotype (%),[6],66%
same,Population Mitotic Cells (%),[6],68%
same,Population Normal (%),[6],92%
same,Population Pyknosed Nuclei (%),[6],53%
same,Population Tubulin-Different-Phenotype (%),[6],71%
same,Total Cell Count,[6],140
same,Population Apoptotic (%),[7],60%
same,Population Fragmented Nuclei (%),[7],63%
same,Population Healthy Nuclei (%),[7],3%
same,Population Hoechst High Intensity Objects (%),[7],11%
same,Population Membrane Permeable-Phenotype (%),[7],26%
same,Population Mitochondria Different-Phenotype (%),[7],5%
same,Population Mitotic Cells (%),[7],39%
same,Population Normal (%),[7],88%
same,Population Pyknosed Nuclei (%),[7],32%
same,Population Tubulin-Different-Phenotype (%),[7],10%
same,Total Cell Count,[7],639
same,Population Apoptotic (%),[8],88%
same,Population Fragmented Nuclei (%),[8],29%
same,Population Healthy Nuclei (%),[8],4%
same,Population Hoechst High Intensity Objects (%),[8],10%
same,Population Membrane Permeable-Phenotype (%),[8],11%
same,Population Mitochondria Different-Phenotype (%),[8],33%
same,Population Mitotic Cells (%),[8],12%
same,Population Normal (%),[8],89%
same,Population Pyknosed Nuclei (%),[8],66%
same,Population Tubulin-Different-Phenotype (%),[8],88%
same,Total Cell Count,[8],249
same,Population Apoptotic (%),[9],54%
same,Population Fragmented Nuclei (%),[9],15%
same,Population Healthy Nuclei (%),[9],47%
same,Population Hoechst High Intensity Objects (%),[9],17%
same,Population Membrane Permeable-Phenotype (%),[9],7%
same,Population Mitochondria Different-Phenotype (%),[9],58%
same,Population Mitotic Cells (%),[9],45%
same,Population Normal (%),[9],82%
same,Population Pyknosed Nuclei (%),[9],37%
same,Population Tubulin-Different-Phenotype (%),[9],79%
same,Total Cell Count,[9],417
same,Population Apoptotic (%),[10],28%
same,Population Fragmented Nuclei (%),[10],9%
same,Population Healthy Nuclei (%),[10],61%
same,Population Hoechst High Intensity Objects (%),[10],5%
same,Population Membrane Permeable-Phenotype (%),[10],12%
same,Population Mitochondria Different-Phenotype (%),[10],32%
same,Population Mitotic Cells (%),[10],71%
same,Population Normal (%),[10],94%
same,Population Pyknosed Nuclei (%),[10],29%
same,Population Tubulin-Different-Phenotype (%),[10],64%
same,Total Cell Count,[10],226
same,Population Apoptotic (%),[11],69%
same,Population Fragmented Nuclei (%),[11],67%
same,Population Healthy Nuclei (%),[11],3%
same,Population Hoechst High Intensity Objects (%),[11],11%
same,Population Membrane Permeable-Phenotype (%),[11],31%
same,Population Mitochondria Different-Phenotype (%),[11],0%
same,Population Mitotic Cells (%),[11],30%
same,Population Normal (%),[11],88%
same,Population Pyknosed Nuclei (%),[11],29%
same,Population Tubulin-Different-Phenotype (%),[11],0%
same,Total Cell Count,[11],663
same,Population Apoptotic (%),[12],87%
same,Population Fragmented Nuclei (%),[12],36%
same,Population Healthy Nuclei (%),[12],19%
same,Population Hoechst High Intensity Objects (%),[12],9%
same,Population Membrane Permeable-Phenotype (%),[12],6%
same,Population Mitochondria Different-Phenotype (%),[12],65%
same,Population Mitotic Cells (%),[12],12%
same,Population Normal (%),[12],90%
same,Population Pyknosed Nuclei (%),[12],44%
same,Population Tubulin-Different-Phenotype (%),[12],93%
same,Total Cell Count,[12],253
CN1CCC(=C2c3ccccc3CC(=O)c3sccc32)CC1.O=C(O)/C=C/C(=O)O [KETOTIFEN FUMARATE],Population Apoptotic (%),[1],46%
same,Population Fragmented Nuclei (%),[1],10%
same,Population Healthy Nuclei (%),[1],37%
same,Population Hoechst High Intensity Objects (%),[1],13%
same,Population Membrane Permeable-Phenotype (%),[1],5%
same,Population Mitochondria Different-Phenotype (%),[1],73%
same,Population Mitotic Cells (%),[1],53%
same,Population Normal (%),[1],86%
same,Population Pyknosed Nuclei (%),[1],51%
same,Population Tubulin-Different-Phenotype (%),[1],40%
same,Total Cell Count,[1],288
same,Population Apoptotic (%),[2],13%
same,Population Fragmented Nuclei (%),[2],4%
same,Population Healthy Nuclei (%),[2],40%
same,Population Hoechst High Intensity Objects (%),[2],4%
same,Population Membrane Permeable-Phenotype (%),[2],12%
same,Population Mitochondria Different-Phenotype (%),[2],17%
same,Population Mitotic Cells (%),[2],86%
same,Population Normal (%),[2],95%
same,Population Pyknosed Nuclei (%),[2],54%
same,Population Tubulin-Different-Phenotype (%),[2],28%
same,Total Cell Count,[2],211
same,Population Apoptotic (%),[3],71%
same,Population Fragmented Nuclei (%),[3],11%
same,Population Healthy Nuclei (%),[3],28%
same,Population Hoechst High Intensity Objects (%),[3],10%
same,Population Membrane Permeable-Phenotype (%),[3],4%
same,Population Mitochondria Different-Phenotype (%),[3],98%
same,Population Mitotic Cells (%),[3],28%
same,Population Normal (%),[3],89%
same,Population Pyknosed Nuclei (%),[3],60%
same,Population Tubulin-Different-Phenotype (%),[3],97%
same,Total Cell Count,[3],298
same,Population Apoptotic (%),[4],54%
same,Population Fragmented Nuclei (%),[4],7%
same,Population Healthy Nuclei (%),[4],22%
same,Population Hoechst High Intensity Objects (%),[4],5%
same,Population Membrane Permeable-Phenotype (%),[4],0%
same,Population Mitochondria Different-Phenotype (%),[4],100%
same,Population Mitotic Cells (%),[4],45%
same,Population Normal (%),[4],94%
same,Population Pyknosed Nuclei (%),[4],69%
same,Population Tubulin-Different-Phenotype (%),[4],100%
same,Total Cell Count,[4],177
same,Population Apoptotic (%),[5],50%
same,Population Fragmented Nuclei (%),[5],12%
same,Population Healthy Nuclei (%),[5],42%
same,Population Hoechst High Intensity Objects (%),[5],8%
same,Population Membrane Permeable-Phenotype (%),[5],7%
same,Population Mitochondria Different-Phenotype (%),[5],67%
same,Population Mitotic Cells (%),[5],49%
same,Population Normal (%),[5],91%
same,Population Pyknosed Nuclei (%),[5],44%
same,Population Tubulin-Different-Phenotype (%),[5],49%
same,Total Cell Count,[5],307
same,Population Apoptotic (%),[6],13%
same,Population Fragmented Nuclei (%),[6],3%
same,Population Healthy Nuclei (%),[6],55%
same,Population Hoechst High Intensity Objects (%),[6],2%
same,Population Membrane Permeable-Phenotype (%),[6],14%
same,Population Mitochondria Different-Phenotype (%),[6],20%
same,Population Mitotic Cells (%),[6],86%
same,Population Normal (%),[6],97%
same,Population Pyknosed Nuclei (%),[6],41%
same,Population Tubulin-Different-Phenotype (%),[6],48%
same,Total Cell Count,[6],251
same,Population Apoptotic (%),[7],75%
same,Population Fragmented Nuclei (%),[7],12%
same,Population Healthy Nuclei (%),[7],32%
same,Population Hoechst High Intensity Objects (%),[7],11%
same,Population Membrane Permeable-Phenotype (%),[7],1%
same,Population Mitochondria Different-Phenotype (%),[7],97%
same,Population Mitotic Cells (%),[7],24%
same,Population Normal (%),[7],88%
same,Population Pyknosed Nuclei (%),[7],55%
same,Total Cell Count,[7],313
same,Population Apoptotic (%),[8],74%
same,Population Fragmented Nuclei (%),[8],4%
same,Population Healthy Nuclei (%),[8],35%
same,Population Hoechst High Intensity Objects (%),[8],4%
same,Population Membrane Permeable-Phenotype (%),[8],3%
same,Population Mitochondria Different-Phenotype (%),[8],95%
same,Population Mitotic Cells (%),[8],25%
same,Population Normal (%),[8],95%
same,Population Pyknosed Nuclei (%),[8],59%
same,Population Tubulin-Different-Phenotype (%),[8],98%
same,Total Cell Count,[8],180
same,Population Apoptotic (%),[9],35%
same,Population Fragmented Nuclei (%),[9],12%
same,Population Healthy Nuclei (%),[9],40%
same,Population Hoechst High Intensity Objects (%),[9],15%
same,Population Membrane Permeable-Phenotype (%),[9],7%
same,Population Mitochondria Different-Phenotype (%),[9],52%
same,Population Mitotic Cells (%),[9],64%
same,Population Normal (%),[9],84%
same,Population Pyknosed Nuclei (%),[9],46%
same,Population Tubulin-Different-Phenotype (%),[9],52%
same,Total Cell Count,[9],369
same,Population Apoptotic (%),[10],16%
same,Population Fragmented Nuclei (%),[10],4%
same,Population Healthy Nuclei (%),[10],79%
same,Population Hoechst High Intensity Objects (%),[10],4%
same,Population Membrane Permeable-Phenotype (%),[10],10%
same,Population Mitochondria Different-Phenotype (%),[10],11%
same,Population Mitotic Cells (%),[10],83%
same,Population Normal (%),[10],95%
same,Population Pyknosed Nuclei (%),[10],16%
same,Population Tubulin-Different-Phenotype (%),[10],38%
same,Total Cell Count,[10],468
same,Population Apoptotic (%),[11],71%
same,Population Fragmented Nuclei (%),[11],21%
same,Population Healthy Nuclei (%),[11],40%
same,Population Hoechst High Intensity Objects (%),[11],13%
same,Population Membrane Permeable-Phenotype (%),[11],2%
same,Population Mitochondria Different-Phenotype (%),[11],93%
same,Population Mitotic Cells (%),[11],28%
same,Population Normal (%),[11],86%
same,Population Pyknosed Nuclei (%),[11],38%
same,Population Tubulin-Different-Phenotype (%),[11],95%
same,Total Cell Count,[11],362
same,Population Apoptotic (%),[12],72%
same,Population Fragmented Nuclei (%),[12],2%
same,Population Healthy Nuclei (%),[12],70%
same,Population Hoechst High Intensity Objects (%),[12],4%
same,Population Membrane Permeable-Phenotype (%),[12],5%
same,Population Mitochondria Different-Phenotype (%),[12],86%
same,Population Mitotic Cells (%),[12],27%
same,Population Normal (%),[12],95%
same,Population Pyknosed Nuclei (%),[12],26%
same,Population Tubulin-Different-Phenotype (%),[12],93%
same,Total Cell Count,[12],215
